This passage reports MIC, Activity and IC50 results from ChEMBL document CHEMBL1148591, “Isothiazolopyridones: synthesis, structure, and biological activity of a new class of antibacterial agents” (J Med Chem, 2006).

SMILES strings stand for the structures. ≈ marks a conversion by molar mass, not a printed value. Calls of active or inactive are those of the source. The calls are words filed in the database; no cut-off is given here.

Assay [1] concerns Staphylococcus aureus. As to the kind of experiment: Antibacterial activity against Staphylococcus aureus ATCC 29213. It counts as functional.
Assay [2] deals with DNA topoisomerase II (Homo sapiens) (UniProt P11388+Q02880). Briefly: Activity against human topoisomerase 2. It counts as protein assay. Put shortly:
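Human topoisomerase II DNA cleavage assay. The read-out is EC₂, the drug concentration that enhances enzyme-mediated cleavage of double-stranded DNA 2-fold.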

In assay [3] the target is DNA gyrase (Escherichia coli, UniProt P0AES4+P0AES6). Briefly: Inhibition of DNA gyrase supercoiling in Escherichia coli ATCC 25922. It counts as protein-complex assay.
In assay [4] the test system is Escherichia coli. Briefly: Antibacterial activity against Escherichia coli ATCC 25922. It counts as functional.
For assay [5], the target named is DNA topoisomerase 4 subunit A (Staphylococcus aureus, UniProt P0C1U9). As to the kind of experiment: Inhibition of topoisomerase 4 decatenation in Staphylococcus aureus ATCC 29213.
The target of assay [6] is DNA gyrase (Staphylococcus aureus) (UniProt P0A0K8+P20831). As to the kind of experiment: Inhibition of DNA gyrase supercoiling in Staphylococcus aureus ATCC 29213. It counts as protein-complex assay.
Sequence of DNA gyrase (Staphylococcus aureus) (P0A0K8 2-644 limits assumed): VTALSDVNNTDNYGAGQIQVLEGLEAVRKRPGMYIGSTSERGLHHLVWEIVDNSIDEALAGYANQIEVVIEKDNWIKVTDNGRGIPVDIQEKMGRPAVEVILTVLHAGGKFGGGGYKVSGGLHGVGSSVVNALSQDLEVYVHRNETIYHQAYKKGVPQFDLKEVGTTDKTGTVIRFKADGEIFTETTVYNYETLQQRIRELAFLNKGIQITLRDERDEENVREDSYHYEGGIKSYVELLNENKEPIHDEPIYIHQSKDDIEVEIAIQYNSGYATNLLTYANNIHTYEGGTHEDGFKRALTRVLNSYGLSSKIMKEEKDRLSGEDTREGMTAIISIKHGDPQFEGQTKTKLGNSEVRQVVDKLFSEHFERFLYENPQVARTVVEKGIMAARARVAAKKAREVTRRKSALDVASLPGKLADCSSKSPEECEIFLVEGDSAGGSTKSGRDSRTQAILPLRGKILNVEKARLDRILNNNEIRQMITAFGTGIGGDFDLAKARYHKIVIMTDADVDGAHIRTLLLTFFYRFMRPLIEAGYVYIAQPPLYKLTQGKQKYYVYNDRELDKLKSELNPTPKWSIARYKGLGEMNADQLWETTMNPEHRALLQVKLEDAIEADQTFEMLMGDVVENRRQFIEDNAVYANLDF
Sequence of DNA gyrase (Staphylococcus aureus) (P20831 whole entry partner): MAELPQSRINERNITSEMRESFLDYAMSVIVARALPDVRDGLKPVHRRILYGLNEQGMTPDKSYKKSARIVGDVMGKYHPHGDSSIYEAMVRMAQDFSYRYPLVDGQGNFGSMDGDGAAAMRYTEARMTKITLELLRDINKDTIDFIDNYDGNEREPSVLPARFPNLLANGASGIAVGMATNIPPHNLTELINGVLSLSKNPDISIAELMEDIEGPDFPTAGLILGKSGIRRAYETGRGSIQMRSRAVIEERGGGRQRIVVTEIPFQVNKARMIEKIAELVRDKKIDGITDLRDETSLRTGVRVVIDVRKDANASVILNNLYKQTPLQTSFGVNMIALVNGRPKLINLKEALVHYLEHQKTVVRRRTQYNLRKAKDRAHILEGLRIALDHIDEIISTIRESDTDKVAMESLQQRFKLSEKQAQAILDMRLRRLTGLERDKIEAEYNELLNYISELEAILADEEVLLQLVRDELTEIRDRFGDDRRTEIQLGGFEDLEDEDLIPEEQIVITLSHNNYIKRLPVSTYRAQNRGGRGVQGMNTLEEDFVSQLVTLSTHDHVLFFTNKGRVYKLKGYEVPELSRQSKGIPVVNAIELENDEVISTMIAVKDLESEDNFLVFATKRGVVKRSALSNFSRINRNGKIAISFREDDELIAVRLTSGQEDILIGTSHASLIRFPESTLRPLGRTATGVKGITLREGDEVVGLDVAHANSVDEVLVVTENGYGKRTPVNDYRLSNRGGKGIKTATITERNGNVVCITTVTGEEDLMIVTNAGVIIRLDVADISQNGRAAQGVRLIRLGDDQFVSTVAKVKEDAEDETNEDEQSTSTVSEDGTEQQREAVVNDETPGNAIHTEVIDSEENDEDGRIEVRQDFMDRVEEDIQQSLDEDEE

Sequence of DNA topoisomerase 4 subunit A (P0C1U9 whole entry): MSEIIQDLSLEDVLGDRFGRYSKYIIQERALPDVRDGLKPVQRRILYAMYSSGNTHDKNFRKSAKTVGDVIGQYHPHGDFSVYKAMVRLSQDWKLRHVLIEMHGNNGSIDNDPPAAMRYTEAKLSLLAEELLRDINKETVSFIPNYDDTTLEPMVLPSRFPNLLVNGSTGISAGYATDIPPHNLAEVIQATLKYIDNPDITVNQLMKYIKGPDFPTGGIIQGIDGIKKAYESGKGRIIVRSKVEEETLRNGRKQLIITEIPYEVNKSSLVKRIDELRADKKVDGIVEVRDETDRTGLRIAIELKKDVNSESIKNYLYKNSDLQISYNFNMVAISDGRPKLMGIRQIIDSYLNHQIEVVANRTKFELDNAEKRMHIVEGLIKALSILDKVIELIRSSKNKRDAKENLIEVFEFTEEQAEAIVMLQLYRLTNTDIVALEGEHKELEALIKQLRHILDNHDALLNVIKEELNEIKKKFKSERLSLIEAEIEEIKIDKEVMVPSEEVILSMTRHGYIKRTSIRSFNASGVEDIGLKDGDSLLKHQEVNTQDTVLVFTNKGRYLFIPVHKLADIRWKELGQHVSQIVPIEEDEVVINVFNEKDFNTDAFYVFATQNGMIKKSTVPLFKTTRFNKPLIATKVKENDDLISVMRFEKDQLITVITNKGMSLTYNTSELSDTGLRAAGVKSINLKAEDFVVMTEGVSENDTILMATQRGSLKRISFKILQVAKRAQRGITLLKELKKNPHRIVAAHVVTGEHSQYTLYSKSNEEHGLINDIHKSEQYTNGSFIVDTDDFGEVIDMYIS

For `CCc1c2s[nH]c(=O)c2c(=O)n2ccc(N3CCC(N(C)C)C3)cc12` (racemic), the MIC is 8 µg/mL (≈ 22.3 µM) in assay [1] and 4 µg/mL (≈ 11.2 µM) in assay [4]. Also, the result in assay [2] and in assay [6] was inactive. The IC50 is 24 µM in assay [3] and 79 µM in assay [5].
As for `CCc1c2s[nH]c(=O)c2c(=O)n2ccc(-c3ccncc3)cc12`, the MIC in assay [1] came out at 0.125 µg/mL (≈ 0.387 µM); in assay [4], 0.25 µg/mL (≈ 0.773 µM). The result in assay [2] and in assay [6] was inactive. In addition, the IC50 in assay [3] amounted to 0.4 µM; in assay [5], 8.1 µM.
With `CCc1c2s[nH]c(=O)c2c(=O)n2ccc(N3CCNCC3)cc12`, the results for the minimal inhibitory concentration (MIC) in assay [1] and in assay [4] were 16 µg/mL (≈ 48.4 µM) and 4 µg/mL (≈ 12.1 µM), respectively. Besides, the result in assay [2] and in assay [6] was inactive. The concentration for half-maximal inhibition (IC50) is 14 µM in assay [3] and 37 µM in assay [5].
For the compound `O=C(O)c1cn(C2CC2)c2cc(N3CCNCC3)c(F)cc2c1=O` [CIPROFLOXACIN], the MIC in assay [1] was 0.25 µg/mL (≈ 0.754 µM).
For `CCc1c2s[nH]c(=O)c2c(=O)n2ccc(-c3cc(C)nc(C)c3)cc12`, the minimal inhibitory concentration (MIC) in assay [1] came out at 0.125 µg/mL (≈ 0.356 µM); in assay [4], 1 µg/mL (≈ 2.85 µM). Also, the outcome in assay [2] and in assay [6] was inactive. The IC50 in assay [3] is 0.2 µM; in assay [5], 6.3 µM.
For `CCn1cc(C(=O)O)c(=O)c2cc(F)c(N3CCNCC3)cc21` [NORFLOXACIN], the MIC in assay [1] turned out to be 0.5 µg/mL (≈ 1.57 µM); in assay [4], 0.06 µg/mL (≈ 0.188 µM).

For orientation: MIC means the lowest concentration found to suppress growth. The term IC50 denotes the concentration needed to halve the response being measured.
